Screens deposited in PubChem by Johns Hopkins Ion Channel Center.
Compounds with a hit are over-represented: about 3.5% of the library has one in this group of screens.
MrgX1 agonist = agonists of human MrgX1 receptor, primary screen, HEK293 cells, Fluo-4 calcium flux; Mas-related G-protein coupled receptor member X1 (Homo sapiens), Q96LB2; Fluo-4 calcium fluorescence, agonist mode; active compounds read high; B-score at 10 µM; actives 0.44% (n = 310,000);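 active means calcium response B-score plate-corrected fluorescence ratio at least 3 library SD, with starting fluorescence B-score inside 5 SD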
Target sequence (Q96LB2 whole entry, looked up): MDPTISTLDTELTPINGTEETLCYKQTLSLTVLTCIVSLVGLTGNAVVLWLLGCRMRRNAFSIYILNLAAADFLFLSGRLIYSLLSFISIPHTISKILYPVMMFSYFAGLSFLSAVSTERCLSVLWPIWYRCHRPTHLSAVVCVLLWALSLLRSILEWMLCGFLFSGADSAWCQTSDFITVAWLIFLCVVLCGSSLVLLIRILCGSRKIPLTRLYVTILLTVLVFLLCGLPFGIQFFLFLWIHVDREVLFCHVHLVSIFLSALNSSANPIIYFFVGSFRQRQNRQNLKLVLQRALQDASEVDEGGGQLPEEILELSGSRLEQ
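Test system: HEK293 cells stably expressing human MrgX1 receptor; amount: 15,000 cells per well; doses: compound delivered in addition one of three; times: overnight plating before 1 h dye loading; detection: Fluo-4 NW calcium-flux fluorescence, kinetic read; read-out basis: B-scored fluorescence response ratio; controls: positive and negative controls per plate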
MrgX1 antagonist = antagonists of human MrgX1 receptor, primary screen, HEK293 cells, Fluo-4 calcium flux; Mas-related G-protein coupled receptor member X1 (Homo sapiens), Q96LB2; BAM8-22 antagonism; active compounds read low; actives 1.3% (n = 310,000); B-score at 10 µM;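 active means calcium-response B-score plate-corrected more than 3 library SD below zero, starting fluorescence within 5 deviations, no agonist response on first addition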;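 further: peak minus trough fluorescence over baseline after final BAM8-22 challenge near maximal dose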
RGS4 act = RGS4 potentiators or activators, primary screen, cell-based, HEK293 M3R inducible RGS4, calcium flux | carbachol calcium flux Fluo4; active compounds read low | B-score at 10 µM | actives 0.92% (n = 310,000) | AID 463111, 2010;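 active means B-score of the integrated calcium signal more than 4 SD below the library mean, with starting fluorescence not abnormally high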;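 further: negative B-score means reduced calcium response which marks RGS4 activation or potentiation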
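Material: M3R-expressing HEK293 line, RGS4 induced by doxycycline | Schedule: Overnight RGS4 induction, 30 min dye load 37 °C, 20 min compound RT | Measured by: Fluo4 fluorescence kinetic imaging of calcium | Read-out: Integrated calcium ratio converted to B score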
MrgX1 PAM = positive allosteric modulators of MrgX1, primary screen, HEK293 cells, Fluo-4 calcium flux; Mas-related G-protein coupled receptor member X1 (Homo sapiens), Q96LB2; FDSS; active compounds read high; B-score at 10 µM; actives 0.63% (n = 310,000);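 active means plate-corrected calcium response at least 3 library SD above typical, normal starting fluorescence, not activating the receptor alone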;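 further: compound read alongside a low EC10 to EC30 dose of BAM8-22 agonist; peak minus trough fluorescence over baseline measured at the second addition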
RGS4 block = RGS4 inhibitors, primary screen, cell-based, HEK293 M3R inducible RGS4, calcium flux. AID 463165, 2010. actives 0.45% (n = 310,000). Regulator of G-protein signaling 4 (Homo sapiens), P49798. B-score at 10 µM. Fluo-4 calcium flux; active compounds read high; triggered by carbachol at its EC20;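 active means B-score, a plate-corrected calcium signal, over three deviations above library mean, with baseline fluorescence within five deviations of library mean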;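 further: RGS4 expression induced by doxycycline in cells with stable M3 receptor; B-score is computed from the integrated fluorescence ratio over baseline after carbachol; higher B-score means a larger calcium signal and so more RGS4 inhibition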
Target sequence (P49798 whole entry, looked up): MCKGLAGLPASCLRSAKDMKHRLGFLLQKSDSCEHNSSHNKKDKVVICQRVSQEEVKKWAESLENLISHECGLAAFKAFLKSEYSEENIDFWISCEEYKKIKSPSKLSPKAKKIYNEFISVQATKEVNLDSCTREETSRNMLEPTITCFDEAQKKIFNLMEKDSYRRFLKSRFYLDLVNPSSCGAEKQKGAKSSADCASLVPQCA
RGS4 block valid = enhanced carbachol calcium response, M3R/RGS4 cells, RGS4 inhibitor project, cell-based, validation screen, HEK293 M3R/RGS4, calcium flux. shares compounds with RGS4 block. carbachol calcium Fluo-4 fluorescence; carbachol added at its EC20; 0 = buffer wells, 100 = carbachol control. calcium response, % at 10 µM. actives 65% (n = 1,700);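 active means duplicate-averaged calcium response above the buffer-only control mean plus 5 SD of those controls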;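 further: integrated fluorescence ratio F max minus min over baseline F0; higher response in RGS4-induced cells means RGS4 inhibition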
M3R Ca ctr = carbachol calcium response in non-induced M3R cells, confirmation, counter-screen for RGS4 inhibitor project, cell-based, HEK293 M3R | shares compounds with RGS4 block | carbachol calcium Fluo-4; submaximal (EC20) carbachol stimulus; buffer wells 0%, carbachol control wells 100% | activity (percent), % at 10 µM | actives 20% (n = 1,900) | AID 493000, 2010; call rule not given here;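 further: RGS4 induction absent so cells express M3R without RGS4; higher means more calcium signal and flags a non-specific hit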
RGS4 inh ctr2 = second counter-screen for RGS4 inhibitors: non-induced cells without carbachol; actives 22% (n = 1,900); HEK293 M3R/RGS4 non-induced, Fluo-4 calcium, no carbachol; normalised: buffer wells 0%, carbachol wells 100%; AID 493001; calcium response (agonist-mode artifact), % at 10 µM; shares compounds with RGS4 block;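 active means duplicate-averaged calcium rise in uninduced cells above buffer wells' mean plus 5 SD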
An asterisk follows results filed as active; i = inactive; / = not tested or not shown.

SMILES	MrgX1 agonist	MrgX1 antagonist	RGS4 act	MrgX1 PAM	RGS4 block	RGS4 block valid	M3R Ca ctr	RGS4 inh ctr2
CN(C)c1ccc(/C=C(\NC(=O)c2ccccc2)C(=O)NCc2cccnc2)cc1	i	i	i	i	i	i	i	i
Cc1ccc(S(=O)(=O)N2CCCOC2CNC(=O)C(=O)NC2CCCC2)cc1 (centres undefined)	i	i	i	i	i	i	i	i
Cc1cccc(-n2nc(C)c3c(C(=O)O)cc(-c4cccs4)nc32)c1	i	i	i	i	9.5*	19%*	30%*	i
C/C(=N\N=C(/N)SC1CC(=O)N(c2ccccc2)C1=O)c1cccs1 (centres undefined)	i	i	i	i	i	/	i	i
CC(=O)CC1(O)C(=O)Nc2ccccc21 (centres undefined)	i	i	i	i	i	/	/	/
CCOc1ccc(N(CC(=O)Nc2cccc(Br)c2)S(C)(=O)=O)cc1	i	i	i	i	i	/	/	/
COc1ccc(CCNc2ccc([N+](=O)[O-])cn2)cc1	i	i	i	i	i	/	/	/
CCc1cccc(CC)c1NC(=S)NCCc1c(C)[nH]c2ccc(C)cc12	i	i	i	i	i	/	i	i
CCc1cc(Cn2nc(-c3ccccc3)cc2C(=O)NCC2CC2)on1	i	i	i	i	i	/	/	/
NS(=O)(=O)c1ccc(CCNS(=O)(=O)c2ccc3c(c2)NC(=O)CO3)cc1	i	i	i	i	i	/	/	/
O=C(CSc1ccccn1)N1CCc2ccccc21	i	i	i	i	i	/	/	/
COc1ccc(Nc2nnc(-c3ccccc3)c3ccccc23)cc1C(=O)N1CCCCC1	i	i	i	i	5*	148%*	88%*	i
CC(=O)Nc1ccc(Nc2cc(C)nc3c(-c4ccccc4)c(C)nn23)cc1	i	i	i	i	8.6*	13%*	i	i
O=CC1=C(c2ccccc2)Oc2ccccc2O1	i	i	i	i	10*	19%*	40%*	i
COc1ccc(/C=C/C(=O)c2c(O)ccc3c(C)cc(=O)oc23)cc1	i	i	i	i	i	i	i	i
Cc1c(Cl)cccc1Nc1nc(N)nc(CSC(=S)N2CCOCC2)n1	i	i	i	i	i	/	/	/
Cc1[nH]n(-c2ncc(-c3ccc(Cl)cc3)s2)c(=O)c1C(c1ccc(Cl)cc1)C(C#N)C#N (centres undefined)	i	i	i	i	18*	30%*	i	48%*
Oc1ccc(N=Nc2cccc(C(F)(F)F)c2)cc1C=Nc1ccc(N2CCOCC2)cc1	i	i	i	i	9.7*	28%*	46%*	i
N#C/C(=C\c1ccc([N+](=O)[O-])cc1)c1nc(C2CC2)cs1	i	i	i	i	13*	i	i	56%*
O=C(Nc1ccc(Br)cc1)c1ccc(N2C(=O)C3CC=C(Cl)CC3C2=O)cc1 (centres undefined)	i	i	i	i	i	/	/	/
CN(Cc1ccccc1)C(=O)CN1CCN(C(c2ccccc2)c2ccccc2)CC1	i	i	i	i	i	/	/	/
O=C(NCc1cccc(Cl)c1)c1cc(=O)[nH]c2ccccc12	i	i	i	i	i	/	/	/
CC(=O)c1nnn(-c2cccc(C#N)c2)c1C	i	i	i	i	i	/	/	/
Cc1ccc(NC(=O)CN(C)C(=O)c2cccnc2Nc2cccc(C(F)(F)F)c2)cc1	i	i	i	i	6.8*	18%*	i	i
COC(=O)Nc1snnc1C	i	i	i	i	i	/	/	/
SMILES	MrgX1 agonist	MrgX1 antagonist	RGS4 act	MrgX1 PAM	RGS4 block	RGS4 block valid	M3R Ca ctr	RGS4 inh ctr2
CC1=NN(c2ccccc2)C(=O)/C1=C/c1cccc(C)c1	i	i	i	i	i	/	/	/
Cn1nc(-c2ccccc2)cc1NC(=O)C1CCCCC1	i	i	i	i	i	/	/	/
CN(Cc1ccccc1)CC1CCCN(CCc2ccccc2F)C1 (centres undefined)	i	i	i	i	i	/	/	/
CN1CCC(=C2c3ccccc3C=Cc3ccccc32)CC1	i	i	i	i	i	/	/	/
COc1cc(/C=C(/C(=O)c2cccs2)c2nc3ccccc3[nH]2)cc(OC)c1O	i	i	i	i	22*	88%*	41%*	i
COc1ccccc1NC(=O)NCCN1CCNC1=O	i	i	i	i	i	/	/	/
O=C1Nc2ccc(Br)cc2C1Cc1ccccc1F (centres undefined)	i	i	i	i	5.8*	13%*	i	i
COc1cc(NC(=O)c2ccccc2-c2ccccc2)cc(OC)c1	i	i	i	i	i	/	/	/
O=C(N/C(=C/C=C\c1ccccc1)C(=O)N1CCOCC1)c1ccc(Br)cc1	i	i	i	i	i	/	/	/
O=Nc1c(O)n(Cc2ccc(Cl)cc2Cl)c2ccccc12	i	i	i	i	6.6*	5.5%*	i	i
CC1(C)CC(=O)C(C(C#Cc2ccccc2)C2=C(O)CC(C)(C)CC2=O)=C(O)C1	i	i	i	i	8*	44%*	i	22%*
CC(=O)CCS(=O)(=O)c1ccc(Oc2ccc(S(=O)(=O)CCC(C)=O)cc2)cc1	i	i	i	i	5.2*	22%*	i	i
Cc1ccc(-n2nc3c(=O)n(CC(=O)NCc4ccccn4)nc(C)c3c2C)cc1	i	i	i	i	i	/	/	/
